PLAP activator: PLAP enzyme activators, biochemical, luminescence, HTS | Alkaline phosphatase, placental type (Homo sapiens), P05187 | purified PLAP enzyme, luminescent substrate read-out; stronger effect = higher value | activation fold at 20 µM | 96,000 compounds, 1.2% hits; in the data active = activation fold above about 2
Target sequence (P05187 whole entry, looked up): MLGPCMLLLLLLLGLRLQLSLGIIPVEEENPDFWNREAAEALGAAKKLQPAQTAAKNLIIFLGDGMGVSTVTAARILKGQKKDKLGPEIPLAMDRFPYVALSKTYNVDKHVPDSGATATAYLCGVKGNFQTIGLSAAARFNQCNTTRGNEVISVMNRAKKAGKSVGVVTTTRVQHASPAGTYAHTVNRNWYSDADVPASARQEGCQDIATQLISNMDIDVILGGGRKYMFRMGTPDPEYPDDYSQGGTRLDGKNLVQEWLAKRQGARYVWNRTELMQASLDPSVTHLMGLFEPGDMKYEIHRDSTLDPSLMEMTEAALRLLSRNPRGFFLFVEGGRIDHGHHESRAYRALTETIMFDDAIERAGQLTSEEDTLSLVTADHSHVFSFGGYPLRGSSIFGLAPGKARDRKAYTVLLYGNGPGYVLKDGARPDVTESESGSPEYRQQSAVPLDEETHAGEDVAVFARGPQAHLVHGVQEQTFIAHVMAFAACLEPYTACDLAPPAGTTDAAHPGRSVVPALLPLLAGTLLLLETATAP
PostGolgi ctrl: growth inhibition of yeast control strain, primary screen, counter-screen for post-Golgi transport modulator project; efflux-deficient yeast background strain, growth absorbance A615, 16 h; inhibition, % at 10 µM; 98,000 compounds, 5% hits; AID 738, 2007
E coli WT exp: growth inhibitors of wild-type E. coli, primary screen, strain BW25113, expanded library, OD600 | OD600 absorbance | 98,000 compounds, 0.15% hits | growth inhibition, % at 100 µM;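 active = growth inhibition above about 50% at one test dose, limit read from the data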;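 note: growth measured after 20 h incubation at 37 °C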
PostGolgi yeast: phenotypic screen on post-Golgi transport, primary screen; post-Golgi transport phenotypic cell assay; inhibition, % at 10 µM; AID 739, 2007; 98,000 compounds, 0.9% hits;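 note: yeast cells grown in 1536-well plates; yeast grown about 18 h at 30C before absorbance read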
HePTP inhibitor: inhibitors of human HePTP phosphatase, primary screen, biochemical, absorbance, leukemia target. Tyrosine-protein phosphatase non-receptor type 7 (Homo sapiens), P35236. recombinant HePTP phosphatase activity, OD absorbance. inhibition, % at 20 µM. 110,000 compounds, 0.64% hits. AID 521, 2006; in the data active = inhibition above about 50%;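 note: plate controls were vehicle for no effect and reference inhibitor for full effect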
tolC growth inh: growth inhibitors of E. coli tolC mutant, primary screen, strain BW25113 ΔtolC::kan, 384-well; OD615; 65,000 compounds, 2.2% hits; growth inhibition, % at 10 µM (by protocol); AID 573, 2007;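 active = growth inhibition at or above a cutoff equal to the mean over every tested compound plus 3 SD, cut at about 60% in these data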;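 note: growth measured after 20 h incubation at 37 °C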
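System: E. coli ΔtolC::kan strain BW25113; Buffer or medium: LB broth supplemented with 50 µg/mL kanamycin; Compound: 10 µM final, single dose; Incubation: bacterial growth with compound for 20 h at 37 °C; Signal: A615 absorbance measurement; Evaluation: growth inhibition in percent.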
An asterisk follows results filed as active; . = no result given. In the library only some 5.4% were active in any assay of this set; here they are far more common. Cut-off read from the data, not from the text of the source, unless noted: active = inhibition above about 30%; inactive = the rest.

SMILES | PLAP activator | PostGolgi ctrl | E coli WT exp | PostGolgi yeast | HePTP inhibitor | tolC growth inh
O=C(Nc1ccc(S(=O)(=O)N2CCCCC2)cc1)c1ccc(CN2CCc3ccccc3C2)cc1 | 1.4 | 54* | -10 | -2 | . | .
CCCCNCCCCOc1cccc(OC)c1 | . | . | . | . | 2 | .
O=S(=O)(NC1CC2CCC1C2)c1ccc2c(c1)OCCO2 (stereo not given) | 0.9 | 55* | 2 | 1 | 8 | 19
Cc1cc(-c2ccccc2)nc(Oc2ccc(C(C)(C)C)cc2)c1S(C)(=O)=O | 1.1 | 63* | -11 | 7 | . | .
Cc1cc(Cl)cc(C)c1OCCCCn1ccnc1 | 1 | 3 | 24 | 20 | 7 | 92*
Cc1nn(-c2ccccc2)c2c1C1(C(=O)N3c4c(cccc41)C(C)CC3(C)C)C(C#N)=C(N)O2 (stereo not given) | 1.6 | 11 | 3 | 2 | . | .
COC(=O)c1cn[nH]c1NC(=S)Nc1ccc(C)cc1Cl | 1.1 | 3 | -7 | 1 | . | .
CCOC(=O)c1cnc2c(C#N)c(C)nn2c1-c1ccccc1 | 1 | 32* | -2 | 3 | -2 | -2
CN1CCN(C(=O)c2nn3c(C(F)(F)F)cc(-c4ccccc4)nc3c2Cl)CC1 | . | . | . | . | 6 | .
N#C/C(=C/c1ccccc1)C(=O)Nc1ccc(Cl)c(Cl)c1 | . | . | . | . | -15 | .
O=C(Cc1cccs1)N1CCN(c2nc(-c3ccc(Cl)cc3)cs2)CC1 | 1.6 | 51* | -20 | 1 | 7 | 58
O=C(NCCCOC(=O)c1ccccc1Br)c1ccccc1Br | . | . | . | . | -8 | .
Cc1cccc(NC(c2ccc(O)cc2)c2ccc3ccc(C)nc3c2O)n1 (stereo not given) | 2.8* | 1 | 13 | 0 | . | .
O=C(CSc1nc2ncccc2[nH]1)NCc1ccccc1 | 2.4* | 6 | 5 | 7 | 4 | -2
CC(=O)OCC1=C(C(=O)O)N2C(=O)[C@@H](NC(=O)Cc3cccs3)[C@H]2SC1 | . | . | . | . | . | 100*
O=[N+]([O-])c1ccc(C=Nc2cc3c(cc2Br)OCCO3)cc1 | . | . | . | . | 0 | .
COC(=O)c1cn[nH]c1NC(=S)Nc1ccc(Cl)c(Cl)c1 | 2.5* | 42* | -6 | -3 | . | .
CN(CCC#N)C(=O)CSc1ncnc2sc(-c3ccccc3)cc12 | 1.5 | 20 | -10 | -5 | -5 | 27
NS(=O)(=O)c1ccc(CCNC(=O)c2cccc(C#CC3(O)CCCCC3)c2)cc1 | . | . | . | . | 2 | .
COc1cccc(OCCCN2CCOCC2)c1 | . | . | . | . | -2 | .
Cc1ccc(NC(=O)c2ccc(C#Cc3ccccc3)cc2)cc1C | . | . | . | . | 11 | .
CC(=O)NC(=S)Nc1ccc(NC(=O)COc2ccc(Cl)cc2Cl)cc1 | 1.1 | 5 | -13 | -3 | . | .
O=c1[nH]nc(Cc2ccc(-c3ccccc3Cl)o2)c2ccccc12 | 1 | 1 | -10 | 20 | . | .
Cc1ccc(C)c(-c2cc(C(=O)NCc3cccs3)c3ccccc3n2)c1 | 1.1 | 9 | -12 | -16 | . | .
CCNC(=O)N1CCNC(=O)C1CC(=O)OC (stereo not given) | 0.9 | 31* | -6 | 1 | -4 | -6
SMILES | PLAP activator | PostGolgi ctrl | E coli WT exp | PostGolgi yeast | HePTP inhibitor | tolC growth inh
Cc1ccc(/C=C/c2ccc(=O)n(Cc3ccccc3Cl)n2)cc1 | 1.8 | 42* | -5 | -5 | . | .
COc1ccc(/C=N/NC(=O)c2n[nH]c3c2CCC3)cc1O | . | . | . | . | -12 | .
Cc1cc(C)n(C(=O)c2ccc(NC(=O)C3COc4ccccc4O3)cc2)n1 (stereo not given) | 1 | 33* | -16 | -18 | 11 | 42
COc1cc(CN(C(=O)c2ccco2)c2ccc(C)cc2)ccc1O | 0.9 | 12 | 29 | -12 | -1 | 21
Cc1cccc(Nc2nc(NCc3ccco3)nc(N3CCOCC3)n2)c1 | 1.2 | 1 | -13 | 3 | 6 | 62*
Cc1nn(C)c(C(=O)NNC(=S)Nc2ccc(Cl)cc2)c1[N+](=O)[O-] | 1.7 | 6 | 10 | -15 | . | .
COc1ccccc1N(C(=O)NCc1ccccc1)C1=NCC(C)S1 (stereo not given) | 1.4 | 48* | -2 | -4 | 9 | 51
COc1cccc(Cn2c(Oc3cccc(C)c3)nc3c2c(=O)n(C)c(=O)n3C)c1 | 1.3 | 30 | -25 | 9 | 2 | 84*
O=C(Nc1ccccc1I)C1CC(=O)N(c2ccc(Cl)cc2)C1 (stereo not given) | . | . | . | . | 4 | .
O=C(Nc1ccc(Cl)c(Cl)c1)C1C(c2ccccc2)C1(Cl)Cl (stereo not given) | . | . | . | . | -20 | .
O=S(=O)(N/N=C1\CC(c2ccccc2)Oc2ccccc21)c1ccccc1 (stereo not given) | 1 | 20 | 1 | 3 | . | .
C=CCNC(=O)c1onc(CSc2ccc(F)cc2)c1C(=O)NCCOC | 1.1 | 46* | 0 | 0 | . | .
CCOC(=O)C1=C(C)N=c2s/c(=C\c3ccc(OC(C)=O)cc3OC(C)=O)c(=O)n2C1c1ccccc1 (stereo not given) | . | . | . | . | 1 | .

Screening data as filed in PubChem.
